This note sets out measurements from ChEMBL document CHEMBL2040767, “Development of Polar Adenosine A2A Receptor Agonists for Inflammatory Bowel Disease: Synergism with A2B Antagonists” (ACS Med Chem Lett, 2011).

Experiment [1] concerns the target T1, Adenosine receptor A2a (Homo sapiens, UniProt P29274). Description: Displacement of [3H]CGS21680 from human recombinant adenosine A2A receptor. (Displacement assays read how much labelled ligand stays bound in the presence of the test substance.)
The target in experiment [2] is T2, Adenosine receptor A1 (Rattus norvegicus, UniProt P25099).
T2 sequence (P25099 whole entry): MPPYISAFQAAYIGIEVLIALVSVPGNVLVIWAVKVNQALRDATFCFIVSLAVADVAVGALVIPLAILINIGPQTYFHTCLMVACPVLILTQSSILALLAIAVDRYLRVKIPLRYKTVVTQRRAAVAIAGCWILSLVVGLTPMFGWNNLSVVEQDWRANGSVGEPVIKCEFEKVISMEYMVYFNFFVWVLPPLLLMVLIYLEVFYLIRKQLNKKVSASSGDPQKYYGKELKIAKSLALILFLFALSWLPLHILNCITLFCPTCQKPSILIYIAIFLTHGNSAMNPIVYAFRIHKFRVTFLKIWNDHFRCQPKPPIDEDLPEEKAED
Description: Displacement of [3H]CCPA from adenosine A1 receptor in rat brain cortex. In kind it is tissue-based.

The target of experiment [3] is T3, Adenosine receptor A1 (Homo sapiens, UniProt P30542).
T3 sequence (P30542 whole entry): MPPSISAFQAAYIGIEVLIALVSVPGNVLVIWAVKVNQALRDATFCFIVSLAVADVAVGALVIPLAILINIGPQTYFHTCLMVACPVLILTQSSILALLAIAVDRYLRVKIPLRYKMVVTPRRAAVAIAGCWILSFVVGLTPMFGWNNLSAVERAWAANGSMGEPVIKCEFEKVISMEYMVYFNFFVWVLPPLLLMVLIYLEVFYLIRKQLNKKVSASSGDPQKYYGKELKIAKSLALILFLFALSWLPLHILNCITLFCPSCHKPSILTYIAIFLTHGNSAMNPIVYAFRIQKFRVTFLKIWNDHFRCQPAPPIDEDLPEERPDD
Description: Displacement of [3H]CCPA from human recombinant adenosine A1 receptor.

Experiment [4] deals with T4, Adenosine receptor A2a (Rattus norvegicus, UniProt P30543). Description: Displacement of [3H]CGS21680 from adenosine A2A receptor in rat brain striatum. The experiment is classed as tissue-based.
T4 sequence (P30543 whole entry): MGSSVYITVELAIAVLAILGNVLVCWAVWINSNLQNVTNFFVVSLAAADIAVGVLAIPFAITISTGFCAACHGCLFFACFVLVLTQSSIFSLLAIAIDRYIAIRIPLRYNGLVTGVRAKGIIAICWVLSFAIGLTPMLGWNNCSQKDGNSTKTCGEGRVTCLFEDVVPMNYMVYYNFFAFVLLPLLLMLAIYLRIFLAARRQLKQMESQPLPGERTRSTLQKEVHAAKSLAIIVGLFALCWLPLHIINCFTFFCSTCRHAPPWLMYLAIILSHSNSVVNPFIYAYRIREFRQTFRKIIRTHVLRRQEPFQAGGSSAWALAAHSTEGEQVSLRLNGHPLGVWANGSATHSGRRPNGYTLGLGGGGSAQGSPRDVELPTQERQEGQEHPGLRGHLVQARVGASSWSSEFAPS
Experiment [5] concerns the target T5, Adenosine receptor A3 (Homo sapiens, UniProt P0DMS8).
T5 sequence (P0DMS8 whole entry): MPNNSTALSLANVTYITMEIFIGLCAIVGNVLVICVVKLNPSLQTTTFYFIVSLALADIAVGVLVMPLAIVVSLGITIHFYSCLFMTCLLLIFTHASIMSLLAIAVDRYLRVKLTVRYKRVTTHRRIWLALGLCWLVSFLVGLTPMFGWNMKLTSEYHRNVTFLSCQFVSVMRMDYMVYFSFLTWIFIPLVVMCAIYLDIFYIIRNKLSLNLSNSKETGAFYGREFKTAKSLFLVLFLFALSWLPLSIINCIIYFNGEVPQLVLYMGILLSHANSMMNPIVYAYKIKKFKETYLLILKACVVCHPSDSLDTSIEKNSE
Description: Displacement of [3H]PSB-11 from human recombinant adenosine A3 receptor expressed in CHO cells. The experiment is classed as cell-based. In a few lines:
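Competition binding at human recombinant A3 receptor with [3H]PSB-11 as radioligand; Ki reported as mean ± SEM from three experiments.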

Experiment [6] concerns the target T1, Adenosine receptor A2a. Put plainly: Agonist activity at human adenosine A2A receptor expressed in CHO-K1 cells by cAMP accumulation assay. In kind it is functional, cell-based. For orientation: cAMP levels reflect the balance of adenylyl cyclase and phosphodiesterase activity.
Experiment [7] addresses T6, Adenosine receptor A2b (Homo sapiens, UniProt P29275).
T6 sequence (P29275 whole entry): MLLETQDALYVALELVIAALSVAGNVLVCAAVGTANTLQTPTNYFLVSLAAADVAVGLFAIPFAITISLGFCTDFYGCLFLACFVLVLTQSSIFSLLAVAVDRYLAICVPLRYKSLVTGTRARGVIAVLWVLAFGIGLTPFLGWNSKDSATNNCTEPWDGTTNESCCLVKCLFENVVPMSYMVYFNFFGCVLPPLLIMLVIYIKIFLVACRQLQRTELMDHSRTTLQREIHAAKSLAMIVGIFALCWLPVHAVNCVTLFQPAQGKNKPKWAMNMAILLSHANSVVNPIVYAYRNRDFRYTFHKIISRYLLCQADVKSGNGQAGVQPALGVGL
Put plainly: Displacement of [3H]PSB-603 from human recombinant adenosine A2B receptor expressed in CHO cells after 75 mins by liquid scintillation assay. The experiment is classed as cell-based.

In experiment [8] the target is T5, Adenosine receptor A3. Put plainly: Displacement of [3H]NECA from human recombinant adenosine A3 receptor.
Experiment [9] has as its target T4, Adenosine receptor A2a. Put plainly: Displacement of [3H]MSX-2 from adenosine A2A receptor in rat brain striatum. The experiment is classed as tissue-based.
Experiment [10] has as its target T7, Adenosine receptor A2b (Rattus norvegicus) (UniProt P29276).
T7 sequence (whole entry): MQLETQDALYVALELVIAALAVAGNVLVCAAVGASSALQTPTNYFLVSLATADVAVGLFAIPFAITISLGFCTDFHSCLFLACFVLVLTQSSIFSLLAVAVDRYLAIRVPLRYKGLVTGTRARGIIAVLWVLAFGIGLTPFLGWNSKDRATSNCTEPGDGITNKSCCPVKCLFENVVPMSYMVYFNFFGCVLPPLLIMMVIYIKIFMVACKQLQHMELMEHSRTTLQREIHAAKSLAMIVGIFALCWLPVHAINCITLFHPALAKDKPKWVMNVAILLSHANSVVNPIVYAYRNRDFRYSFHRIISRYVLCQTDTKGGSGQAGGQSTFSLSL
Put plainly: Antagonist activity at adenosine A2B receptor in Wistar rat ileum/jejunum segment assessed as reversal of TNBS-induced inhibition of Ach-induced contraction after 30 mins. The experiment is classed as functional, tissue-based. In a few lines: (§1)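 Ex vivo rat ileum/jejunum segments; contractions evoked by acetylcholine 1 mM, expressed as % of Ach contraction without drug (100%). Acute inflammation induced by TNBS 10 mM, with the A2B antagonist (1–100 μM) preincubated alongside TNBS. Means ± SEM of seven experiments.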

Experiment [11] addresses T7, Adenosine receptor A2b (Rattus norvegicus). Description: Antagonist activity at adenosine A2B receptor in Wistar rat ileum/jejunum segment assessed as reversal of TNBS-induced inhibition of Ach-induced contraction at 10 uM after 30 mins. The arrangement: scale not given: the % may be the effect or the level left. The experiment is classed as functional, tissue-based. In a few lines: as §1

For experiment [12] the target is unchanged. Description: Antagonist activity at adenosine A2B receptor in Wistar rat ileum/jejunum segment assessed as reversal of TNBS-induced inhibition of Ach-induced contraction at 100 uM after 30 mins. The arrangement: scale not given: the % may be the effect or the level left. In kind it is functional, tissue-based. Put shortly:
as §1

T1 sequence (P29274 whole entry): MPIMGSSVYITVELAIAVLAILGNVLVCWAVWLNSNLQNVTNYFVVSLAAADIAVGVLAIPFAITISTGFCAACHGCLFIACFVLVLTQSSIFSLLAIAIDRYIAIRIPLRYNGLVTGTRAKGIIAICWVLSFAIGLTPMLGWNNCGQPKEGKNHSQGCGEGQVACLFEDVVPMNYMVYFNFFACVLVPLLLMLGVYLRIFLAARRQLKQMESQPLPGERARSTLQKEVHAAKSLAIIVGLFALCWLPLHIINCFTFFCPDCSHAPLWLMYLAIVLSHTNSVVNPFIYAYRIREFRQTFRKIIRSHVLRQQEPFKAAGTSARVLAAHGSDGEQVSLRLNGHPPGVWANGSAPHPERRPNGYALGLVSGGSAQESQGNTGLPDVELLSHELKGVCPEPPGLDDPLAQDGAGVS

As usually defined, the Ki is the dissociation constant of the complex between target and ligand, obtained from inhibition or displacement. For the compound `Nc1nc(S(=O)(=O)CCc2ccc(S(=O)(=O)O)cc2)nc2c1ncn2[C@@H]1O[C@H](CO)[C@@H](O)[C@H]1O`, the Ki in [1] is over 10000 nM; in [2], 1800 nM; in experiment [3], 545 nM; in experiment [4] it was over 10000 nM; in [5] it was over 10000 nM.

The term EC50 denotes the concentration giving half of the maximal effect. Compound `Nc1nc(SCCc2ccc(S(=O)(=O)O)cc2)nc2c1ncn2[C@@H]1O[C@H](CO)[C@@H](O)[C@H]1O` had an EC50 in experiment [6] of 117 nM. The Ki in experiment [1] is 360 nM; in experiment [7], over 10000 nM; in experiment [8] it was over 1000 nM; in experiment [2] it was at least 10000 nM; in [3], 541 nM; in experiment [4], 44.4 nM. The Ki in experiment [5] was over 10000 nM.

As for `Nc1nc(SCC(=O)O)nc2c1ncn2[C@@H]1O[C@H](CO)[C@@H](O)[C@H]1O`, the Ki was over 10000 nM in experiment [1], over 10000 nM in [9], 1930 nM in experiment [2] and over 10000 nM in [5].

Regarding `CCCn1c(=O)[nH]c2nc(-c3ccc(S(=O)(=O)N4CCN(Cc5ccccc5)CC4)cc3)[nH]c2c1=O`, the values for the Activity result in [10], in experiment [11] and in [12] were “Dose-dependent effect”, 53.3% and 86.1%, respectively.

With `Nc1nc(SCCc2ccc(C(=O)O)cc2)nc2c1ncn2[C@@H]1O[C@H](CO)[C@@H](O)[C@H]1O`, the Ki in experiment [1] was at least 10000 nM; in experiment [7], over 10000 nM; in experiment [8] it was over 1000 nM; in [2] it was 1010 nM; in [3] it was 404 nM; in experiment [4], 152 nM. For the same compound, in experiment [5], the Ki is over 10000 nM.
